Experimental data from the RNAGym collection of RNA variant scans (doi:10.1038/s41586-018-0170-7).

B1: tRNA (parent)
chain: GUUCCGUUGGCGUAAUGGUAACGCGUCUCCCUCCUAAGGAGAAGACUGCGGGUUCGAGUCCCGUACGGAACG

Variants of: B1
Experiment: yeast fitness, log relative to wild type (ln ratio); higher = fitter; tRNA-Arg(CCU), competitive growth, 37 C, 1 M NaCl
Summary of the method: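 Genotype fitness is expressed as the natural log of its generations over those of the wild type. Each pool of the tRNA-Arg(CCU) variant library, carried on a HIS3 centromeric plasmid in BY4742 lacking the chromosomal gene, came from one of two independent transformations and grew 4 generations in SC-HIS at 30 °C before ~6.5 generations (~26.5 h) in SC-HIS 1M NaCl at 37 °C. Generation numbers used OD-scaled log2 output/input frequencies from 125 bp paired-end Illumina sequencing, combined across replicates by inverse-variance weighting.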

Variant	yeast fitness (ln)
AUUCCUUUGGCGUAAUGGUAACGCGUCUCCCUCCUAAGGAGAAGACUGCGGGUUCGAGUCCCGUAUGGAGCG	-0.199
AUUCCUUUGGCGUAAUGGUAACGCGUCUCCCUCCUAAGGAGAAGACUGCGGGUUCGAGUCCCGUAUGGAUCG	-0.154
AUUCCUUUGGCGUAAUGGUAACGCGUCUCCCUCCUAAGGAGAAGAUUGCGGGUUCGAGUCCCGUAAGGAUUG	-0.084
AUUCCUUUGGCGUAAUGGUAACGCGUCUCCCUCCUAAGGAGAAGACUGCGGGUUCGAGUCCCGUAUGGAGUG	-0.272
AUUCCUUUGGCGUAAUGGUAACGCGUCUCCCUCCUAAGGAGAAGAUUGCGGGUUCGAGUCCCGUAAGGGAUG	-0.041
AUUCCUUUGGCGUAAUGGUAACGCGUCUCCCUCCUAAGGAGAAGACUGCGGGUUCGAGUCCCGUAAGGAGUG	-0.0373
AUUCCUUUGGCGUAAUGGUAACGCGUCUCCCUCCUAAGGAGAAGACUGCGGGUUCGAGUCCCGUAUGGAAUG	-0.425
ACUCCGUUGGCGUAAUGGUAACGCGUCUCCCUCCUAAGGAGACGACUGCGGGUUCGAGUCCCGUACGGGUCG	-0.0414
ACUCCGUUGGCGUAAUGGUAACGCGUCUCCCUCCUAAGGAGACGACUGCGGGUUCGAGUCCCGUACGGGGCG	-0.151
AUUCCUUUGGCGUAAUGGUAACGCGUCUCCCUCCUAAGGAGAAGACUGCGGGUUCGAGUCCCGUAAGGGUCG	-0.0798
AUUCCUUUGGCGUAAUGGUAACGCGUCUCCCUCCUAAGGAGAAGAUUGCGGGUUCGAGUCCCGUAAGGGUCG	-0.106
AUUCCUUUGGCGUAAUGGUAACGCGUCUCCCUCCUAAGGAGAAGAUUGCGGGUUCGAGUCCCGUAAGGGGCG	-0.158
ACUCCGUUGGCGUAAUGGUAACGCGUCUCCCUCCUAAGGAGACGACUGCGGGUUCGAGUCCCGUACGGAGUG	-0.011
AUUCCUUUGGCGUAAUGGUAACGCGUCUCCCUCCUAAGGAGAAGACUGCGGGUUCGAGUCCCGUAUGGGGCG	-0.288
AUUCCUUUGGCGUAAUGGUAACGCGUCUCCCUCCUAAGGAGAAGACUGCGGGUUCGAGUCCCGUAUGGGUCG	-0.284
AUUCCUUUGGCGUAAUGGUAACGCGUCUCCCUCCUAAGGAGAAGACUGCGGGUUCGAGUCCCGUAUGGAUUG	-0.278
AUUCCUUUGGCGUAAUGGUAACGCGUCUCCCUCCUAAGGAGAAGACUGCGGGUUCGAGUCCCGUAAGGAGCG	-0.196
AUUCCUUUGGCGUAAUGGUAACGCGUCUCCCUCCUAAGGAGAAGACUGCGGGUUCGAGUCCCGUAAGGAUCG	-0.0574
ACUCCGUUGGCGUAAUGGUAACGCGUCUCCCUCCUAAGGAGACGACUGCGGGUUCGAGUCCCGUACGGAUCG	-0.108

Variant	yeast fitness (ln)
ACUCCGUUGGCGUAAUGGUAACGCGUCUCCCUCCUAAGGAGACGACUGCGGGUUCGAGUCCCGUACGGAGCG	-0.0553
ACUCCGUUGGCGUAAUGGUAACGCGUCUCCCUCCUAAGGAGACGAUUGCGGGUUCGAGUCCCGUACGGGAUG	-0.175
AUUCCUUUGGCGUAAUGGUAACGCGUCUCCCUCCUAAGGAGAAGACUGCGGGUUCGAGUCCCGUAAGGGAUG	-0.032
ACUCCGUUGGCGUAAUGGUAACGCGUCUCCCUCCUAAGGAGACGACUGCGGGUUCGAGUCCCGUACGGGUUG	-0.29
ACUCCGUUGGCGUAAUGGUAACGCGUCUCCCUCCUAAGGAGACGAUUGCGGGUUCGAGUCCCGUAUGGGGUG	-0.417
ACUCCGUUGGCGUAAUGGUAACGCGUCUCCCUCCUAAGGAGACGAUUGCGGGUUCGAGUCCCGUACGGAUCG	-0.0817
ACUCCGUUGGCGUAAUGGUAACGCGUCUCCCUCCUAAGGAGACGAUUGCGGGUUCGAGUCCCGUACGGAGCG	-0.00269
AUUCCUUUGGCGUAAUGGUAACGCGUCUCCCUCCUAAGGAGAAGACUGCGGGUUCGAGUCCCGUAUGGGGUG	-0.273
ACUCCGUUGGCGUAAUGGUAACGCGUCUCCCUCCUAAGGAGACGAUUGCGGGUUCGAGUCCCGUAUGGGGCG	-0.0919
ACUCCGUUGGCGUAAUGGUAACGCGUCUCCCUCCUAAGGAGACGAUUGCGGGUUCGAGUCCCGUAUGGGUCG	-0.195
AUUCCUUUGGCGUAAUGGUAACGCGUCUCCCUCCUAAGGAGAAGAUUGCGGGUUCGAGUCCCGUAUGGAGCG	-0.195
AUUCCUUUGGCGUAAUGGUAACGCGUCUCCCUCCUAAGGAGAAGAUUGCGGGUUCGAGUCCCGUAUGGAUCG	-0.153
ACUCCGUUGGCGUAAUGGUAACGCGUCUCCCUCCUAAGGAGACGAUUGCGGGUUCGAGUCCCGUAUGGAGUG	-0.0729
ACUCCGUUGGCGUAAUGGUAACGCGUCUCCCUCCUAAGGAGACGAUUGCGGGUUCGAGUCCCGUACGGAUUG	-0.0746
ACUCCGUUGGCGUAAUGGUAACGCGUCUCCCUCCUAAGGAGAAGACUGCGGGUUCGAGUCCCGUACGGAACG	-0.00128
AUUCCUUUGGCGUAAUGGUAACGCGUCUCCCUCCUAAGGAGAAGACUGCGGGUUCGAGUCCCGUAAGGAUUG	-0.159
AUUCCUUUGGCGUAAUGGUAACGCGUCUCCCUCCUAAGGAGAAGAUUGCGGGUUCGAGUCCCGUAUGGGAUG	-0.814
ACUCCGUUGGCGUAAUGGUAACGCGUCUCCCUCCUAAGGAGACGAUUGCGGGUUCGAGUCCCGUACGGAACG	-0.00932
AUUCCUUUGGCGUAAUGGUAACGCGUCUCCCUCCUAAGGAGAAGAUUGCGGGUUCGAGUCCCGUACGGAUUG	-0.185
